≈ marks a conversion by molar mass, not a printed value.
Experiments:
Type in all cases: functional
Bacillus subtilis = experiment: Antibacterial activity against Bacillus subtilis MTCC 441 by broth dilution method
Outline: (§1)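 Test bacteria kept on nutrient agar slants and subcultured in Petri dishes before testing. Nutrient agar and nutrient broth media. Compounds dissolved in acetone. MIC determined by broth dilution.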

Pseudomonas aeruginosa = experiment: Antibacterial activity against Pseudomonas aeruginosa MTCC 1688 by broth dilution method; outline: as §1
Staphylococcus aureus = experiment: Antibacterial activity against Staphylococcus aureus MTCC 96 by broth dilution method; outline: as §1
Candida albicans [1] = experiment: Antifungal activity against Candida albicans MTCC 227 at 100 ug/ml by agar cup diffusion method; conditions: read-out: IZ
Outline: (§2)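 Agar cup diffusion on autoclaved potato dextrose agar (15 lb/inch², 20 min). A week-old culture was spread over the solidified agar, and 6 mm cups were bored. Compounds were in DMSO at 100–150; amphotericin-B reference at 50; DMSO control. Plates held at 28 °C for 48 h. Inhibition zone diameter read in mm.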

Aspergillus niger [2] = experiment: Antifungal activity against Aspergillus niger MTCC 1344 at 100 ug/ml by agar cup diffusion method; conditions: read-out: IZ; outline: as §2
Aspergillus niger [3] = experiment: Antifungal activity against Aspergillus niger MTCC 1344 at 150 ug/ml by agar cup diffusion method; conditions: read-out: IZ; outline: as §2
Candida albicans [4] = experiment: Antifungal activity against Candida albicans MTCC 227 at 150 ug/ml by agar cup diffusion method; conditions: read-out: IZ; outline: as §2
Escherichia coli = experiment: Antibacterial activity against Escherichia coli MTCC 443 by broth dilution method; outline: as §1
Rhizopus arrhizus [5] = experiment: Antifungal activity against Rhizopus oryzae MTCC 262 at 100 ug/ml by agar cup diffusion method; conditions: read-out: IZ; outline: as §2
Rhizopus arrhizus [6] = experiment: Antifungal activity against Rhizopus oryzae MTCC 262 at 150 ug/ml by agar cup diffusion method; conditions: read-out: IZ; outline: as §2
Saccharomyces cerevisiae = experiment: Antifungal activity against Saccharomyces cerevisiae MTCC 36 at 50 ug/ml by agar cup diffusion method; conditions: MTCC 36, read-out: IZ; outline: as §2
Aspergillus niger [7] = experiment: Antifungal activity against Aspergillus niger MTCC 1344 at 50 ug/ml by agar cup diffusion method; conditions: MTCC 1344, read-out: IZ; outline: as §2
Candida albicans [8] = experiment: Antifungal activity against Candida albicans MTCC 227 at 50 ug/ml by agar cup diffusion method; conditions: MTCC 227, read-out: IZ
Rhizopus arrhizus [9] = experiment: Antifungal activity against Rhizopus oryzae MTCC 262 at 50 ug/ml by agar cup diffusion method; conditions: MTCC 262, read-out: IZ; outline: as §2

Structure (SMILES)	MIC (Bacillus subtilis) [µg/mL]	MIC (Pseudomonas aeruginosa) [µg/mL]	MIC (Staphylococcus aureus) [µg/mL]	zone of inhibition at 100 µg/mL (Candida albicans [1]) [mm]	zone of inhibition at 100 µg/mL (Aspergillus niger [2]) [mm]	zone of inhibition at 150 µg/mL (Aspergillus niger [3]) [mm]	zone of inhibition at 150 µg/mL (Candida albicans [4]) [mm]	MIC (Escherichia coli) [µg/mL]	zone of inhibition at 100 µg/mL (Rhizopus arrhizus [5]) [mm]	zone of inhibition at 150 µg/mL (Rhizopus arrhizus [6]) [mm]	zone of inhibition at 50 µg/mL (Saccharomyces cerevisiae) [mm]	zone of inhibition at 50 µg/mL (Aspergillus niger [7]) [mm]	zone of inhibition at 50 µg/mL (Candida albicans [8]) [mm]	zone of inhibition at 50 µg/mL (Rhizopus arrhizus [9]) [mm]
C=CC1(C)CCNc2c3c(C(F)(F)F)cc(-c4ccccc4)c(C#N)c3nn21 (configuration not stated)	150 (≈ 392 µM)	150 (≈ 392 µM)	75 (≈ 196 µM)	7	7	8	8	150 (≈ 392 µM)						
N#Cc1c(C(F)(F)F)cc(-c2ccccc2)c2c3n(nc12)C(c1ccccc1)CCN3 (configuration not stated)									8	10				
N#Cc1c(-c2ccccc2)cc(C(F)(F)F)c2c3n(nc12)[C@H]1OCCC[C@H]1CN3	150 (≈ 377 µM)	150 (≈ 377 µM)	75 (≈ 188 µM)					75 (≈ 188 µM)	9					
CC1(c2ccccc2)CCNc2c3c(C(F)(F)F)cc(-c4ccccc4)c(C#N)c3nn21 (configuration not stated)	75 (≈ 173 µM)	75 (≈ 173 µM)	75 (≈ 173 µM)	8			9	37.5 (≈ 86.7 µM)		12				
N#Cc1c(-c2ccccc2)cc(C(F)(F)F)c2c3n(nc12)C(c1ccccc1)CCN3 (configuration not stated)	50 (≈ 119 µM)	50 (≈ 119 µM)	50 (≈ 119 µM)					25 (≈ 59.7 µM)						
N#Cc1c(-c2ccccc2)cc(C(F)(F)F)c2c3n(nc12)[C@H]1C=CC[C@H]1CN3	150 (≈ 394 µM)	75 (≈ 197 µM)	37.5 (≈ 98.6 µM)			10	9	37.5 (≈ 98.6 µM)						
N#Cc1c(C(F)(F)F)cc(-c2ccccc2)c2c3n(nc12)[C@H]1OCCC[C@H]1CN3	150 (≈ 377 µM)	150 (≈ 377 µM)	150 (≈ 377 µM)	8			10	75 (≈ 188 µM)		9				
C[C@@H]1[C@H](O)[C@@H](C)/C=C/C=C/C=C/C=C/C=C/C=C/C=C/[C@H](O[C@@H]2O[C@H](C)[C@@H](O)[C@H](N)[C@@H]2O)C[C@@H]2O[C@](O)(C[C@@H](O)C[C@@H](O)[C@H](O)CC[C@@H](O)C[C@@H](O)CC(=O)O[C@H]1C)C[C@H](O)[C@H]2C(=O)O [AMPHOTERICIN B]											23	23.5	22	26
N#Cc1c(-c2ccccc2)cc(C(F)(F)F)c2c3n(nc12)[C@@]1(c2ccccc2)CCCC[C@H]1CN3	75 (≈ 159 µM)	75 (≈ 159 µM)	37.5 (≈ 79.4 µM)	9		10	11	37.5 (≈ 79.4 µM)		9				
N#Cc1c(-c2ccccc2)cc(C(F)(F)F)c2c3n(nc12)[C@H]1c2ccccc2C[C@H]1CN3	75 (≈ 174 µM)	150 (≈ 348 µM)	150 (≈ 348 µM)			9		75 (≈ 174 µM)	7	9				
C=CC1(C)CCNc2c3c(-c4ccccc4)cc(C(F)(F)F)c(C#N)c3nn21 (configuration not stated)	75 (≈ 196 µM)	75 (≈ 196 µM)	150 (≈ 392 µM)					150 (≈ 392 µM)						
N#Cc1c(-c2ccccc2)cc(C(F)(F)F)c2c3n(nc12)[C@H]1C=CCC[C@H]1CN3	150 (≈ 380 µM)	75 (≈ 190 µM)	75 (≈ 190 µM)	7	10	12	8	37.5 (≈ 95.1 µM)	8	12				

From ChEMBL document CHEMBL1149772, “GdCl(3) catalysed Grieco condensation: a facile approach for the synthesis of novel pyrimidine and annulated pyrimidine fused indazole derivatives in single pot under mild conditions and their anti-microbial activity” (2008)
